From ChEMBL document CHEMBL5724801, “EUbOPEN Chemogenomics Library - Multiplex” (2024)
“And” between values parts separate entries of the source, which are not always exact repeats. Identical values can stand only once.

System: U2OS
Assay: Multiplex assay against U2OS
Format: toxicity, cell-based
Conditions: human, 12 h, 1 µM, compound concentration 1 uM
Method in brief: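 With compound added, live cells were imaged on a CQ1 microscope at 37°C and 5% CO2; staining with Hoechst33342, BioTracker Green Microtubule Cytoskeleton Dye, MitoTracker Red and Annexin V Alexa Fluor 680 had been done at seeding. The CellPathfinder machine-learning gating scheme split cells into Hoechst high-intensity objects or normal cells, normal cells into healthy, pyknosed or fragmented nuclei, and pyknosed cells into mitotic or apoptotic. The tubulin, mitochondrial-mass and membrane-permeability phenotypes are per cents of healthy-nucleus cells.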

| SMILES | Population Apoptotic (%) | Population Fragmented Nuclei (%) | Population Healthy Nuclei (%) | Population Hoechst High Intensity Objects (%) | Population Membrane Permeable-Phenotype (%) | Population Mitotic Cells (%) | Population Normal (%) | Population Pyknosed Nuclei (%) | Population Tubulin-Different-Phenotype (%) | Total Cell Count |
| --- | --- | --- | --- | --- | --- | --- | --- | --- | --- | --- |
| CCNC1(C(N)=O)CCN(c2ncnc3c2nc(-c2ccccc2Cl)n3-c2ccc(Cl)cc2)CC1 [OTENABANT] | 77% and 85% | 30% and 17% | 60% and 74% | 3% and 2% | 13% and 11% | 22% and 14% | 96% and 97% | 9% and 7% | 4% and 10% | 254 and 93 |
| CC(C)COc1ccc(CNC(=O)N(Cc2ccc(F)cc2)C2CCN(C)CC2)cc1 [PIMAVANSERIN] | 84% and 100% | 23% and 11% | 67% and 80% | 2% and 0% | 6% | 16% and 0% | 97% and 99% | 9% and 7% | 5% and 6% | 265 and 136 |

Same assay, conditions: human, 12 h, 1 µM, compound concentration 1 uM

| SMILES | Population Mitochondria Different-Phenotype (%) |
| --- | --- |
| CC(C)COc1ccc(CNC(=O)N(Cc2ccc(F)cc2)C2CCN(C)CC2)cc1 [PIMAVANSERIN] | 3% and 4% |

Same assay, conditions: human, 12 h, 10 µM, compound concentration 10 uM

| SMILES | Population Apoptotic (%) | Population Fragmented Nuclei (%) | Population Healthy Nuclei (%) | Population Hoechst High Intensity Objects (%) | Population Membrane Permeable-Phenotype (%) | Population Mitochondria Different-Phenotype (%) | Population Mitotic Cells (%) | Population Normal (%) | Population Pyknosed Nuclei (%) | Population Tubulin-Different-Phenotype (%) |
| --- | --- | --- | --- | --- | --- | --- | --- | --- | --- | --- |
| CCNC1(C(N)=O)CCN(c2ncnc3c2nc(-c2ccccc2Cl)n3-c2ccc(Cl)cc2)CC1 [OTENABANT] | 58% and 70% | 31% and 21% | 48% and 60% | 6% and 0% | 81% and 65% | 63% and 73% | 41% and 30% | 93% and 99% | 19% and 18% | 89% and 76% |
| CC(C)COc1ccc(CNC(=O)N(Cc2ccc(F)cc2)C2CCN(C)CC2)cc1 [PIMAVANSERIN] | 67% and 71% | 23% and 18% | 48% and 54% | 5% and 4% | 48% and 26% | 73% and 70% | 32% and 28% | 94% and 95% | 27% and 26% | 77% and 52% |

Same assay, conditions: human, 12 h, 10 µM, compound concentration 10 uM

| SMILES | Total Cell Count |
| --- | --- |
| CCNC1(C(N)=O)CCN(c2ncnc3c2nc(-c2ccccc2Cl)n3-c2ccc(Cl)cc2)CC1 [OTENABANT] | 211 and 112 |
| CC(C)COc1ccc(CNC(=O)N(Cc2ccc(F)cc2)C2CCN(C)CC2)cc1 [PIMAVANSERIN] | 202 and 124 |

Same assay, conditions: human, 24 h, 1 µM, compound concentration 1 uM

| SMILES | Population Apoptotic (%) | Population Fragmented Nuclei (%) | Population Healthy Nuclei (%) | Population Hoechst High Intensity Objects (%) | Population Membrane Permeable-Phenotype (%) | Population Mitochondria Different-Phenotype (%) | Population Mitotic Cells (%) | Population Normal (%) | Population Pyknosed Nuclei (%) | Population Tubulin-Different-Phenotype (%) |
| --- | --- | --- | --- | --- | --- | --- | --- | --- | --- | --- |
| CCNC1(C(N)=O)CCN(c2ncnc3c2nc(-c2ccccc2Cl)n3-c2ccc(Cl)cc2)CC1 [OTENABANT] | 79% and 80% | 26% and 24% | 61% and 62% | 3% and 4% | 11% and 15% | 5% and 15% | 20% | 96% and 95% | 11% and 13% | 7% and 5% |
| CC(C)COc1ccc(CNC(=O)N(Cc2ccc(F)cc2)C2CCN(C)CC2)cc1 [PIMAVANSERIN] | 92% and 78% | 22% and 11% | 67% and 80% | 2% and 1% | 10% and 11% | 4% and 8% | 7% and 21% | 97% and 98% | 9% and 8% | 6% |

Same assay, conditions: human, 24 h, 1 µM, compound concentration 1 uM

| SMILES | Total Cell Count |
| --- | --- |
| CCNC1(C(N)=O)CCN(c2ncnc3c2nc(-c2ccccc2Cl)n3-c2ccc(Cl)cc2)CC1 [OTENABANT] | 308 and 120 |
| CC(C)COc1ccc(CNC(=O)N(Cc2ccc(F)cc2)C2CCN(C)CC2)cc1 [PIMAVANSERIN] | 294 and 163 |

Same assay, conditions: human, 24 h, 10 µM, compound concentration 10 uM

| SMILES | Population Apoptotic (%) | Population Fragmented Nuclei (%) | Population Healthy Nuclei (%) | Population Hoechst High Intensity Objects (%) | Population Membrane Permeable-Phenotype (%) | Population Mitochondria Different-Phenotype (%) | Population Mitotic Cells (%) | Population Normal (%) | Population Pyknosed Nuclei (%) | Population Tubulin-Different-Phenotype (%) |
| --- | --- | --- | --- | --- | --- | --- | --- | --- | --- | --- |
| CCNC1(C(N)=O)CCN(c2ncnc3c2nc(-c2ccccc2Cl)n3-c2ccc(Cl)cc2)CC1 [OTENABANT] | 69% and 80% | 29% and 28% | 49% and 53% | 3% | 55% and 47% | 75% and 72% | 30% and 20% | 96% | 20% and 18% | 78% and 62% |
| CC(C)COc1ccc(CNC(=O)N(Cc2ccc(F)cc2)C2CCN(C)CC2)cc1 [PIMAVANSERIN] | 88% and 79% | 28% and 16% | 40% and 50% | 10% and 3% | 32% and 30% | 67% and 75% | 11% and 20% | 89% and 96% | 31% and 33% | 49% |

Same assay, conditions: human, 24 h, 10 µM, compound concentration 10 uM

| SMILES | Total Cell Count |
| --- | --- |
| CCNC1(C(N)=O)CCN(c2ncnc3c2nc(-c2ccccc2Cl)n3-c2ccc(Cl)cc2)CC1 [OTENABANT] | 218 and 137 |
| CC(C)COc1ccc(CNC(=O)N(Cc2ccc(F)cc2)C2CCN(C)CC2)cc1 [PIMAVANSERIN] | 214 and 135 |

Same assay, conditions: human, 48 h, 1 µM, compound concentration 1 uM

| SMILES | Population Apoptotic (%) | Population Fragmented Nuclei (%) | Population Healthy Nuclei (%) | Population Hoechst High Intensity Objects (%) | Population Membrane Permeable-Phenotype (%) | Population Mitochondria Different-Phenotype (%) | Population Normal (%) | Population Pyknosed Nuclei (%) | Population Tubulin-Different-Phenotype (%) | Population Mitotic Cells (%) |
| --- | --- | --- | --- | --- | --- | --- | --- | --- | --- | --- |
| CCNC1(C(N)=O)CCN(c2ncnc3c2nc(-c2ccccc2Cl)n3-c2ccc(Cl)cc2)CC1 [OTENABANT] | 86% and 52% | 24% and 16% | 64% and 69% | 1% and 4% | 7% and 13% | 4% and 10% | 98% and 95% | 10% and 14% | 3% and 9% | – |
| CC(C)COc1ccc(CNC(=O)N(Cc2ccc(F)cc2)C2CCN(C)CC2)cc1 [PIMAVANSERIN] | 87% and 92% | 19% and 12% | 68% and 76% | 2% and 1% | 6% and 5% | 5% | 97% and 98% | 12% and 11% | 4% and 2% | 12% and 7% |

Same assay, conditions: human, 48 h, 1 µM, compound concentration 1 uM

| SMILES | Total Cell Count |
| --- | --- |
| CC(C)COc1ccc(CNC(=O)N(Cc2ccc(F)cc2)C2CCN(C)CC2)cc1 [PIMAVANSERIN] | 393 and 234 |

Same assay, conditions: human, 48 h, 10 µM, compound concentration 10 uM

| SMILES | Population Apoptotic (%) | Population Fragmented Nuclei (%) | Population Healthy Nuclei (%) | Population Hoechst High Intensity Objects (%) | Population Membrane Permeable-Phenotype (%) | Population Mitochondria Different-Phenotype (%) | Population Mitotic Cells (%) | Population Normal (%) | Population Pyknosed Nuclei (%) | Population Tubulin-Different-Phenotype (%) |
| --- | --- | --- | --- | --- | --- | --- | --- | --- | --- | --- |
| CCNC1(C(N)=O)CCN(c2ncnc3c2nc(-c2ccccc2Cl)n3-c2ccc(Cl)cc2)CC1 [OTENABANT] | 86% and 80% | 32% and 29% | 43% and 45% | 7% and 10% | 49% and 43% | 55% and 66% | 13% and 20% | 92% and 89% | 23% and 24% | 51% and 49% |
| CC(C)COc1ccc(CNC(=O)N(Cc2ccc(F)cc2)C2CCN(C)CC2)cc1 [PIMAVANSERIN] | 98% and 95% | 38% | 19% and 15% | 13% and 8% | 40% and 66% | 56% and 80% | 1% and 4% | 86% and 91% | 42% and 45% | 54% and 71% |

Same assay, conditions: human, 48 h, 10 µM, compound concentration 10 uM

| SMILES | Total Cell Count |
| --- | --- |
| CCNC1(C(N)=O)CCN(c2ncnc3c2nc(-c2ccccc2Cl)n3-c2ccc(Cl)cc2)CC1 [OTENABANT] | 269 and 138 |
| CC(C)COc1ccc(CNC(=O)N(Cc2ccc(F)cc2)C2CCN(C)CC2)cc1 [PIMAVANSERIN] | 222 and 146 |
